Source: ChEMBL document CHEMBL1140808, “Antiproliferative effects of dibenzocyclooctadiene lignans isolated from Schisandra chinensis in human cancer cells” (Bioorg Med Chem Lett, 2008)
pIC50: −log10 of the molar value. One block for each compound: values may come before it. Calls of active or inactive are those of the source. No cut-off for these calls is given here.

Columns and labels:
A549 [1] = test: Cell cycle arrest in human A549 cells assessed as accumulation at S phase at 5 uM after 24 hrs; assay type: functional
How it was run: (§1)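 A549 human lung cancer cells exposed 24 h to the lignan over 3.75–60 µM. Cell cycle distribution measured by flow cytometry. The percentage of cells in each phase (G0/G1, S, G2/M, sub-G1) was derived by cell cycle modelling of the DNA histograms.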

A549 [2] = test: Cell cycle arrest in human A549 cells assessed as accumulation at subG1 phase at 40 uM after 24 hrs; assay type: functional; how it was run: as §1
A549 [3] = test: Inhibition of human retinoblastoma protein phosphorylation in A549 cells after 24 hrs; assay type: cell-based
How it was run: (§2)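 Protein levels measured by Western blot in A549 human lung cancer cells after 24 h exposure to a range of lignan concentrations.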

HCT-15 = test: Antiproliferative activity against human HCT15 cells after 72 hrs by SRB assay; assay type: functional, cell-based
A549 [4] = test: Effect on cyclin A expression in human A549 cells at 60 uM after 24 hrs; assay type: functional, cell-based; how it was run: as §2
A549 [5] = test: Cell cycle arrest in human A549 cells assessed as accumulation at G0/G1 phase at 5 uM after 24 hrs; assay type: functional; how it was run: as §1
A549 [6] = test: Cell cycle arrest in human A549 cells assessed as accumulation at G0/G1 phase at 10 uM after 24 hrs; assay type: functional; how it was run: as §1
A549 [7] = test: Effect on cdk2 expression in human A549 cells after 24 hrs; assay type: functional, cell-based; how it was run: as §2
A549 [8] = test: Cell cycle arrest in human A549 cells assessed as accumulation at G2/M phase at 40 uM after 24 hrs; assay type: functional; how it was run: as §1
A549 [9] = test: Cell cycle arrest in human A549 cells assessed as accumulation at S phase at 20 uM after 24 hrs; assay type: functional; how it was run: as §1
MDA-MB-231 = test: Antiproliferative activity against human MDA-MB-231 cells after 72 hrs by SRB assay; assay type: functional, cell-based; conditions: MDA-MB-231, 72 h
A549 [10] = test: Cell cycle arrest in human A549 cells assessed as accumulation at G2/M phase at 20 uM after 24 hrs; assay type: functional; how it was run: as §1
A549 [11] = test: Cell cycle arrest in human A549 cells assessed as accumulation at subG1 phase at 5 uM after 24 hrs; assay type: functional; how it was run: as §1
A549 [12] = test: Cell cycle arrest in human A549 cells assessed as accumulation at G2/M phase at 5 uM after 24 hrs; assay type: functional; how it was run: as §1
A549 [13] = test: Cell cycle arrest in human A549 cells assessed as accumulation at subG1 phase at 20 uM after 24 hrs; assay type: functional; how it was run: as §1
A549 [14] = test: Effect on cdk4 expression in human A549 cells after 24 hrs; assay type: functional, cell-based; how it was run: as §2
A549 [15] = test: Cell cycle arrest in human A549 cells assessed as accumulation at G0/G1 phase at 20 uM after 24 hrs; assay type: functional; how it was run: as §1
K562 = test: Antiproliferative activity against human K562 cells after 72 hrs by MTT assay; assay type: functional, cell-based
SNU-638 = test: Antiproliferative activity against human SNU638 cells after 72 hrs by SRB assay; assay type: functional, cell-based
T47D = test: Antiproliferative activity against human T47D cells after 72 hrs by SRB assay; assay type: functional, cell-based
SK-HEP1 = test: Antiproliferative activity against human SK-HEP1 cells after 72 hrs by SRB assay; assay type: functional, cell-based; conditions: SK-HEP1, 72 h
A549 [16] = test: Effect on p27 expression in human A549 cells after 24 hrs; assay type: functional, cell-based; how it was run: as §2
A549 [17] = test: Cell cycle arrest in human A549 cells assessed as accumulation at G0/G1 phase at 60 uM after 24 hrs; assay type: functional; how it was run: as §1
A549 [18] = test: Cell cycle arrest in human A549 cells assessed as accumulation at subG1 phase at 60 uM after 24 hrs; assay type: functional; how it was run: as §1
A549 [19] = test: Cell cycle arrest in human A549 cells assessed as accumulation at S phase at 40 uM after 24 hrs; assay type: functional; how it was run: as §1
A549 [20] = test: Cell cycle arrest in human A549 cells assessed as accumulation at S phase at 10 uM after 24 hrs; assay type: functional; how it was run: as §1
A549 [21] = test: Cell cycle arrest in human A549 cells assessed as accumulation at S phase at 60 uM after 24 hrs; assay type: functional; how it was run: as §1
A549 [22] = test: Cell cycle arrest in human A549 cells assessed as accumulation at G2/M phase at 60 uM after 24 hrs; assay type: functional; how it was run: as §1
A549 [23] = test: Antiproliferative activity against human A549 cells after 72 hrs by SRB assay; assay type: functional, cell-based
A549 [24] = test: Cell cycle arrest in human A549 cells assessed as accumulation at G2/M phase at 10 uM after 24 hrs; assay type: functional; how it was run: as §1
A549 [25] = test: Cell cycle arrest in human A549 cells assessed as accumulation at subG1 phase at 10 uM after 24 hrs; assay type: functional; how it was run: as §1
A549 [26] = test: Cell cycle arrest in human A549 cells assessed as accumulation at G0/G1 phase at 40 uM after 24 hrs; assay type: functional; how it was run: as §1
A549 [27] = test: Effect on cyclin D1 expression in human A549 cells after 24 hrs; assay type: functional, cell-based; how it was run: as §2

Structure (SMILES): COc1cc2c(c(OC)c1OC)-c1c(cc(OC)c(OC)c1OC)C[C@](C)(O)[C@@H](C)C2 [SCHIZANDRIN]
pIC50 (HCT-15; Homo sapiens, HCT-15, 72 h): 4.30 | pIC50 (MDA-MB-231): 4.21 | pIC50 (K562; Homo sapiens, K562, 72 h): 4.60 | pIC50 (SNU-638; Homo sapiens, SNU-638, 72 h): 4.68 | pIC50 (T47D; Homo sapiens, T47D, 72 h): 4.70 | pIC50 (SK-HEP1): 4.15 | pIC50 (A549 [23]; Homo sapiens, A549, 72 h): 4.68

Structure (SMILES): COc1c2c(cc3c1-c1c(cc4c(c1OC)OCO4)C[C@H](C)[C@H](C)C3)OCO2 [SCHISANDRIN C]
pIC50 (HCT-15; Homo sapiens, HCT-15, 72 h): < 4.00 | pIC50 (MDA-MB-231): < 4.00 | pIC50 (K562; Homo sapiens, K562, 72 h): < 4.00 | pIC50 (SNU-638; Homo sapiens, SNU-638, 72 h): < 4.00 | pIC50 (T47D; Homo sapiens, T47D, 72 h): < 4.00 | pIC50 (SK-HEP1): < 4.00 | pIC50 (A549 [23]; Homo sapiens, A549, 72 h): < 4.00

Structure (SMILES): COc1cc2c(c(OC)c1OC)-c1c(cc3c(c1OC)OCO3)C[C@H](C)[C@H](C)C2 (stereo in doubt; form 1) [WUWEIZISU B]
pIC50 (HCT-15; hct-15): 4.85 | pIC50 (K562; k562): 4.66 | pIC50 (SNU-638; snu-638): 4.64 | pIC50 (T47D; t47d): 4.72 | pIC50 (A549 [23]; a549): 4.68

Structure (SMILES): COc1cc2c(c(OC)c1OC)-c1c(cc3c(c1OC)OCO3)C[C@H](C)[C@](C)(O)C2 [GOMISIN A]
pIC50 (HCT-15; Homo sapiens, HCT-15, 72 h): < 4.00 | pIC50 (MDA-MB-231): < 4.00 | pIC50 (K562; Homo sapiens, K562, 72 h): < 4.00 | pIC50 (SNU-638; Homo sapiens, SNU-638, 72 h): 4.04 | pIC50 (T47D; Homo sapiens, T47D, 72 h): < 4.00 | pIC50 (SK-HEP1): < 4.00 | pIC50 (A549 [23]; Homo sapiens, A549, 72 h): 4.08

Structure (SMILES): COc1cc2c(c(OC)c1OC)-c1c(cc(OC)c(OC)c1OC)C[C@H](C)[C@H](C)C2 [SCHISANDRIN A]
pIC50 (HCT-15; Homo sapiens, HCT-15, 72 h): < 4.00 | pIC50 (MDA-MB-231): < 4.00 | pIC50 (K562; Homo sapiens, K562, 72 h): < 4.00 | pIC50 (SNU-638; Homo sapiens, SNU-638, 72 h): 4.27 | pIC50 (T47D; Homo sapiens, T47D, 72 h): 4.40 | pIC50 (SK-HEP1): 4.38 | pIC50 (A549 [23]; Homo sapiens, A549, 72 h): < 4.00

Structure (SMILES): COc1cc2c(c(OC)c1OC)-c1c(cc3c(c1OC)OCO3)C[C@H](C)[C@H](C)C2 (stereo in doubt; form 2) [WUWEIZISU B]
pIC50 (HCT-15; hct-15): 4.06 | pIC50 (MDA-MB-231): < 4.00 | pIC50 (K562; k562): 4.20 | pIC50 (SNU-638; snu-638): < 4.00 | pIC50 (T47D; t47d): < 4.00 | pIC50 (SK-HEP1): < 4.00 | pIC50 (A549 [23]; a549): 4.06

Structure (SMILES): C/C=C(\C)C(=O)O[C@H]1c2cc(OC)c(OC)c(OC)c2-c2c(cc3c(c2OC)OCO3)C[C@H](C)[C@]1(C)O [GOMISIN B]
pIC50 (HCT-15; Homo sapiens, HCT-15, 72 h): < 4.00 | pIC50 (MDA-MB-231): < 4.00 | pIC50 (K562; Homo sapiens, K562, 72 h): < 4.00 | pIC50 (SNU-638; Homo sapiens, SNU-638, 72 h): < 4.00 | pIC50 (T47D; Homo sapiens, T47D, 72 h): < 4.00 | pIC50 (SK-HEP1): < 4.00 | pIC50 (A549 [23]; Homo sapiens, A549, 72 h): < 4.00

More lines, in order of rising pIC50 (MDA-MB-231), values ahead:

pIC50 (HCT-15; Homo sapiens, HCT-15, 72 h): < 4.00 | pIC50 (MDA-MB-231): 4.25 | pIC50 (K562; Homo sapiens, K562, 72 h): < 4.00 | pIC50 (SNU-638; Homo sapiens, SNU-638, 72 h): 4.35 | pIC50 (T47D; Homo sapiens, T47D, 72 h): 4.29 | pIC50 (SK-HEP1): 4.15 | pIC50 (A549 [23]; Homo sapiens, A549, 72 h): < 4.00
Structure (SMILES): COc1cc2c(c(OC)c1OC)-c1c(cc3c(c1OC)OCO3)C[C@H](C)[C@](C)(O)[C@H]2OC(=O)c1ccccc1 [GOMISIN C]

pIC50 (HCT-15; Homo sapiens, HCT-15, 72 h): 5.25 | pIC50 (MDA-MB-231): 4.47 | pIC50 (K562; Homo sapiens, K562, 72 h): 4.95 | pIC50 (SNU-638; Homo sapiens, SNU-638, 72 h): 4.82 | pIC50 (T47D; Homo sapiens, T47D, 72 h): 4.58 | pIC50 (SK-HEP1): 4.70 | pIC50 (A549 [23]; Homo sapiens, A549, 72 h): 5.25
Structure (SMILES): C/C=C(\C)C(=O)O[C@H]1c2cc(OC)c(OC)c(OC)c2-c2c(cc3c(c2O)OCO3)C[C@H](C)[C@]1(C)O [SCHISANTHERIN C]
Activity (A549 [1]): 31.8% | Activity (A549 [2]): 1.1% | Activity (A549 [3]): Active | Activity (A549 [4]): inactive | Activity (A549 [5]): 50.1% | Activity (A549 [6]): 50.4% | Activity (A549 [7]): inactive | Activity (A549 [8]): 15.9% | Activity (A549 [9]): 26% | Activity (A549 [10]): 16.2% | Activity (A549 [11]): 0.6% | Activity (A549 [12]): 18.1% | Activity (A549 [13]): 0.6% | Activity (A549 [14]): inactive | Activity (A549 [15]): 57.9% | Activity (A549 [16]): Active | Activity (A549 [17]): 75% | Activity (A549 [18]): 2.5% | Activity (A549 [19]): 18.8% | Activity (A549 [20]): 31.6% | Activity (A549 [21]): 8.2% | Activity (A549 [22]): 10.8% | Activity (A549 [24]): 18% | Activity (A549 [25]): 1.5% | Activity (A549 [26]): 65.3% | Activity (A549 [27]): inactive

pIC50 (HCT-15; Homo sapiens, HCT-15, 72 h): 6.22 | pIC50 (MDA-MB-231): 6.70 | pIC50 (SNU-638; Homo sapiens, SNU-638, 72 h): 7.15 | pIC50 (T47D; Homo sapiens, T47D, 72 h): 7.00 | pIC50 (SK-HEP1): 7.00 | pIC50 (A549 [23]; Homo sapiens, A549, 72 h): 7.00
Structure (SMILES): COc1cccc2c1C(=O)c1c(O)c3c(c(O)c1C2=O)C[C@@](O)(C(=O)CO)C[C@@H]3O[C@H]1C[C@H](N)[C@H](O)[C@H](C)O1 [DOXORUBICIN]
